# Source: ChEMBL document CHEMBL2380302, “Synthesis of 3-O-propargylated betulinic acid and its 1,2,3-triazoles as potential apoptotic agents” (Eur J Med Chem, 2013)
# The source made the active and inactive calls. The calls are words filed in the database; no cut-off is given here.
# Legend:
# HCT-15 [1] = assay: Cytotoxicity against human HCT15 cells at 1 uM after 48 hrs by SRB assay; assay type: functional; details: HCT-15, 48 h, read-out: GI
# HEp-2 [2] = assay: Cytotoxicity against human Hep2 cells at 1 uM after 48 hrs by SRB assay; assay type: functional; details: HEp-2, 48 h, read-out: GI
# THP-1 [3] = assay: Inhibition of cell invasion in human THP1 cells at 1 to 30 uM after 24 hrs by wound-healing assay; assay type: functional, cell-based
# Procedure, shortened: (§1)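 THP-1 monolayers (3×10⁵ cells/mL/well) were scratched with a pipette tip and washed three times with PBS. Test samples were added for 24 h, then fresh medium was added until the control wound healed. Wounds were imaged with a 10× objective at 0 h and 24 h. Migration was quantified as the distance between wound edges.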
# THP-1 [4] = assay: Inhibition of cell migration in human THP1 cells at 1 to 30 uM after 24 hrs by wound-healing assay; assay type: functional, cell-based; procedure, shortened: as §1
# HL-60 [5] = assay: Induction of apoptosis in human HL60 cells assessed as DNA ladder formation at 20 to 30 uM after 24 hrs by DNA agarose gel electrophoresis; assay type: functional, cell-based
# Procedure, shortened: (§2)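 DNA fragmentation assay in HL-60 cells (2 × 10⁶ cells/well) or CV-1 cells, treated for 24 h. Cells were lysed in Tris–HCl pH 8.0/NaCl/EDTA/Triton X-100 with proteinase K (200 µg/mL) at 50 °C for 1 h, then DNase-free RNase for 90 min. DNA was phenol:chloroform extracted and ethanol precipitated. Gels were 1% agarose in TAE at 80 V for 1.5 h. Camptothecin (5 µM, 6 h) served as positive control in HL-60.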
# HL-60 [6] = assay: Induction of apoptosis in human HL60 cells assessed as DNA ladder formation after 24 hrs by DNA agarose gel electrophoresis; assay type: functional; procedure, shortened: as §2
# CV-1 = assay: Induction of apoptosis in african green monkey CV1 cells assessed as DNA ladder formation at 10 to 60 uM after 24 hrs by DNA agarose gel electrophoresis; assay type: cell-based; details: chlorocebus aethiops, cv-1, 24 h; procedure, shortened: as §2
# HL-60 [7] = assay: Induction of apoptosis in human HL60 cells assessed as change in mitochondrial membrane potential after 24 hrs using rhodamine-123 staining by fluorescence based confocal microscopy analysis; assay type: functional, cell-based
# Procedure, shortened: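 HL-60 cells (6 × 10⁴/mL/well) were treated for 24 h. Rhodamine-123 (1 µM) was added in serum-free medium 30 min before the end, in the dark. Cells were then washed and resuspended in PBS. Fluorescence loss was viewed by confocal microscopy with 488 nm laser excitation. Each experiment was done twice.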
# THP-1 [8] = assay: Inhibition of colony formation in human THP1 cells using crystal violet staining after 24 hrs by clonogenic assay; assay type: functional, cell-based
# Procedure, shortened: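 THP-1 cells from log-phase culture were plated at clonogenic dilution. After 24 h they were treated for 24 h, then incubated for at least six potential divisions (colonies >50 cells). Colonies were fixed and stained with 6% glutaraldehyde plus 0.5% crystal violet for 30 min, washed with water and air-dried.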
# HCT-15 [9] = assay: Cytotoxicity against human HCT15 cells at 10 uM after 48 hrs by SRB assay; assay type: functional; details: HCT-15, 48 h, read-out: GI
# SF-295 [10] = assay: Cytotoxicity against human SF295 cells at 10 uM after 48 hrs by SRB assay; assay type: functional; details: SF-295, 48 h, read-out: GI
# A549 [11] = assay: Cytotoxicity against human A549 cells at 10 uM after 48 hrs by SRB assay; assay type: functional; details: A549, 48 h, read-out: GI
# MCF7 [12] = assay: Cytotoxicity against human MCF7 cells at 10 uM after 48 hrs by SRB assay; assay type: functional; details: MCF7, 48 h, read-out: GI
# HEp-2 [13] = assay: Cytotoxicity against human Hep2 cells at 10 uM after 48 hrs by SRB assay; assay type: functional; details: HEp-2, 48 h, read-out: GI
# PC-3 [14] = assay: Cytotoxicity against human PC3 cells at 10 uM after 48 hrs by SRB assay; assay type: functional; details: PC-3, 48 h, read-out: GI
# DU-145 [15] = assay: Cytotoxicity against human DU145 cells at 10 uM after 48 hrs by SRB assay; assay type: functional; details: DU-145, 48 h, read-out: GI
# HL-60 [16] = assay: Cytotoxicity against human HL60 cells at 10 uM after 48 hrs by SRB assay; assay type: functional; details: HL-60, 48 h, read-out: GI
# THP-1 [17] = assay: Cytotoxicity against human THP1 cells at 10 uM after 48 hrs by SRB assay; assay type: functional; details: THP-1, 48 h, read-out: GI
# HCT-15 [18] = assay: Cytotoxicity against human HCT15 cells at 30 uM after 48 hrs by SRB assay; assay type: functional; details: HCT-15, 48 h, read-out: GI
# SF-295 [19] = assay: Cytotoxicity against human SF295 cells at 30 uM after 48 hrs by SRB assay; assay type: functional; details: SF-295, 48 h, read-out: GI
# A549 [20] = assay: Cytotoxicity against human A549 cells at 30 uM after 48 hrs by SRB assay; assay type: functional; details: A549, 48 h, read-out: GI
# MCF7 [21] = assay: Cytotoxicity against human MCF7 cells at 30 uM after 48 hrs by SRB assay; assay type: functional; details: MCF7, 48 h, read-out: GI
# HEp-2 [22] = assay: Cytotoxicity against human Hep2 cells at 30 uM after 48 hrs by SRB assay; assay type: functional; details: HEp-2, 48 h, read-out: GI
# PC-3 [23] = assay: Cytotoxicity against human PC3 cells at 30 uM after 48 hrs by SRB assay; assay type: functional; details: PC-3, 48 h, read-out: GI
# DU-145 [24] = assay: Cytotoxicity against human DU145 cells at 30 uM after 48 hrs by SRB assay; assay type: functional; details: DU-145, 48 h, read-out: GI
# HL-60 [25] = assay: Cytotoxicity against human HL60 cells at 30 uM after 48 hrs by SRB assay; assay type: functional; details: HL-60, 48 h, read-out: GI
# THP-1 [26] = assay: Cytotoxicity against human THP1 cells at 30 uM after 48 hrs by SRB assay; assay type: functional; details: THP-1, 48 h, read-out: GI
# HCT-15 [27] = assay: Cytotoxicity against human HCT15 cells at 50 uM after 48 hrs by SRB assay; assay type: functional; details: HCT-15, 48 h, read-out: GI
# SF-295 [28] = assay: Cytotoxicity against human SF295 cells at 50 uM after 48 hrs by SRB assay; assay type: functional; details: SF-295, 48 h, read-out: GI
# A549 [29] = assay: Cytotoxicity against human A549 cells at 50 uM after 48 hrs by SRB assay; assay type: functional; details: A549, 48 h, read-out: GI
# MCF7 [30] = assay: Cytotoxicity against human MCF7 cells at 50 uM after 48 hrs by SRB assay; assay type: functional; details: MCF7, 48 h, read-out: GI
# HEp-2 [31] = assay: Cytotoxicity against human Hep2 cells at 50 uM after 48 hrs by SRB assay; assay type: functional; details: HEp-2, 48 h, read-out: GI
# PC-3 [32] = assay: Cytotoxicity against human PC3 cells at 50 uM after 48 hrs by SRB assay; assay type: functional; details: PC-3, 48 h, read-out: GI
# HL-60 [33] = assay: Cytotoxicity against human HL60 cells at 50 uM after 48 hrs by SRB assay; assay type: functional; details: HL-60, 48 h, read-out: GI
# DU-145 [34] = assay: Cytotoxicity against human DU145 cells at 50 uM after 48 hrs by SRB assay; assay type: functional; details: DU-145, 48 h, read-out: GI
# THP-1 [35] = assay: Cytotoxicity against human THP1 cells at 50 uM after 48 hrs by SRB assay; assay type: functional; details: THP-1, 48 h, read-out: GI
# HCT-15 [36] = assay: Cytotoxicity against human HCT15 cells after 48 hrs by SRB assay; assay type: functional, cell-based; details: HCT-15, 48 h
# A549 [37] = assay: Cytotoxicity against human A549 cells after 48 hrs by SRB assay; assay type: functional, cell-based; details: A549, 48 h
# SF-295 [38] = assay: Cytotoxicity against human SF295 cells after 48 hrs by SRB assay; assay type: functional, cell-based; details: SF-295, 48 h
# MCF7 [39] = assay: Cytotoxicity against human MCF7 cells after 48 hrs by SRB assay; assay type: functional, cell-based; details: MCF7, 48 h
# HEp-2 [40] = assay: Cytotoxicity against human Hep2 cells after 48 hrs by SRB assay; assay type: functional, cell-based; details: HEp-2, 48 h
# PC-3 [41] = assay: Cytotoxicity against human PC3 cells after 48 hrs by SRB assay; assay type: functional, cell-based; details: PC-3, 48 h
# DU-145 [42] = assay: Cytotoxicity against human DU145 cells after 48 hrs by SRB assay; assay type: functional, cell-based; details: DU-145, 48 h
# HL-60 [43] = assay: Cytotoxicity against human HL60 cells after 48 hrs by SRB assay; assay type: functional, cell-based; details: HL-60, 48 h
# THP-1 [44] = assay: Cytotoxicity against human THP1 cells after 48 hrs by SRB assay; assay type: functional, cell-based; details: THP-1, 48 h
structure (smiles),measurement,setting,value
CO[C@@]12[C@H](COC(N)=O)C3=C(C(=O)C(C)=C(N)C3=O)N1C[C@@H]1N[C@@H]12 [MITOMYCIN],inhibition of growth at 1 µM,HCT-15 [1],76%
same,inhibition of growth at 1 µM,HEp-2 [2],68%
C=C(C)[C@@H]1CC[C@]2(C(=O)O)CC[C@]3(C)[C@H](CC[C@@H]4[C@@]5(C)CC[C@H](OCc6cn(-c7ccccc7C#N)nn6)C(C)(C)[C@@H]5CC[C@]43C)[C@@H]12,inhibition,THP-1 [3],Active
same,inhibition,THP-1 [4],Active
same,Activity,HL-60 [5],Active
same,Activity,HL-60 [6],Dose-dependent effect
same,MED,HL-60 [6],20 µM
same,Activity,CV-1,Non-toxic
same,Activity,HL-60 [7],Dose-dependent effect
same,inhibition,THP-1 [8],Dose-dependent effect
same,inhibition of growth at 10 µM,HCT-15 [9],40%
same,inhibition of growth at 10 µM,SF-295 [10],45%
same,inhibition of growth at 10 µM,A549 [11],60%
same,inhibition of growth at 10 µM,MCF7 [12],60%
same,inhibition of growth at 10 µM,HEp-2 [13],45%
same,inhibition of growth at 10 µM,PC-3 [14],34%
same,inhibition of growth at 10 µM,DU-145 [15],32%
same,inhibition of growth at 10 µM,HL-60 [16],65%
same,inhibition of growth at 10 µM,THP-1 [17],50%
same,inhibition of growth at 30 µM,HCT-15 [18],61%
same,inhibition of growth at 30 µM,SF-295 [19],66%
same,inhibition of growth at 30 µM,A549 [20],74%
same,inhibition of growth at 30 µM,MCF7 [21],81%
same,inhibition of growth at 30 µM,HEp-2 [22],59%
same,inhibition of growth at 30 µM,PC-3 [23],71%
same,inhibition of growth at 30 µM,DU-145 [24],65%
same,inhibition of growth at 30 µM,HL-60 [25],90%
same,inhibition of growth at 30 µM,THP-1 [26],89%
same,inhibition of growth at 50 µM,HCT-15 [27],89%
same,inhibition of growth at 50 µM,SF-295 [28],71%
same,inhibition of growth at 50 µM,A549 [29],79%
same,inhibition of growth at 50 µM,MCF7 [30],97%
same,inhibition of growth at 50 µM,HEp-2 [31],68%
same,inhibition of growth at 50 µM,PC-3 [32],86%
same,inhibition of growth at 50 µM,HL-60 [33],98%
same,inhibition of growth at 50 µM,DU-145 [34],84%
same,inhibition of growth at 50 µM,THP-1 [35],92%
same,IC50,HCT-15 [36],20 µM
same,IC50,A549 [37],5 µM
same,IC50,SF-295 [38],15 µM
same,IC50,MCF7 [39],4.8 µM
same,IC50,HEp-2 [40],12 µM
same,IC50,PC-3 [41],14 µM
same,IC50,DU-145 [42],18 µM
same,IC50,HL-60 [43],2.5 µM
same,IC50,THP-1 [44],4.5 µM
